Reference: ChEMBL document CHEMBL1127060 (1993)
Active and inactive are the calls of the source. No cut-off for these calls is given here.

How the values were obtained:
Oryctolagus cuniculus [1] = species on record: Oryctolagus cuniculus; assay: Tested for relaxation of carbachol-contracted rabbit mesenteric artery at 37 degree C; Less potent than or equal 2MeSATP; type: functional
Cavia porcellus [2] = species on record: Cavia porcellus; assay: Tested for contraction of guinea pig vas deferens at 37 degree C; Less potent than or equal to ATP; type: functional
Cavia porcellus [3] = species on record: Cavia porcellus; assay: Tested for contraction of guinea pig isolated urinary bladder detrusor muscle at 37 degree C; Less potent than or equal to ATP; type: functional; details: Muscle tissue
Cavia porcellus [4] = species on record: Cavia porcellus; assay: Tested for relaxation of carbachol-contracted guinea pig taenia coli at 37 degree C; Potency equal to ATP; type: functional
Oryctolagus cuniculus [5] = species on record: Oryctolagus cuniculus; assay: Tested for relaxation of carbachol-contracted rabbit aorta at 37 degree C; More potent than or equal to 2MeSATP; type: functional
[6] = Agonism at turkey erythrocyte P2Y receptor.; type: functional, Meleagris gallopavo
Procedure, shortened: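 Turkey erythrocytes labeled 18–24 h at 37 °C with 2-[3H]myo-inositol in inositol-free DMEM; ghosts made by hypotonic lysis (5 mM Na phosphate pH 7.4, 5 mM MgCl2, 1 mM EGTA). PLC assay: ~175 μg protein ghosts, 1 μM GTPγS, Hepes pH 7.0 medium with 424 μM CaCl2, 2 mM EGTA; 5 min, 30 °C; total [3H]inositol phosphates by anion exchange; K0.5 averaged from 3–8 curves.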

Oryctolagus cuniculus [7] = species on record: Oryctolagus cuniculus; assay: Tested for contraction of rabbit saphenous artery produced by 1 uM alpha,beta-MeATP at 37 degree C; Not active; type: functional

Nc1nc(SCCc2ccc([N+](=O)[O-])cc2)nc2c1ncn2C1O[C@H](COP(=O)(O)O)[C@@H](O)[C@H]1O (some centres not stated)
Relative activity (Oryctolagus cuniculus [1]): 5.4
Relative activity (Cavia porcellus [2]): Partially active
Relative activity (Cavia porcellus [3]): Partially active
Relative activity (Cavia porcellus [4]): 6.5
Relative activity (Oryctolagus cuniculus [5]): 6.1
K 0.5 [6]: 3000 nM
Relative activity (Oryctolagus cuniculus [7]): inactive
